target: Voltage-gated potassium channel subunit beta-2 (Rattus norvegicus) (UniProt P62483); experiment: enhancers of rat Kvbeta2 NADPH turnover – biochemical, NADPH fluorescence, primary screen (AID 623); settings: Recombinant KvBeta, NADPH fluorescence decrease slope, 10 min; at 10 µM; stronger effect = lower value;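 also: fluorescence intensity change per second fitted from 20 to 320 s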
Sequence (P62483 whole entry, looked up): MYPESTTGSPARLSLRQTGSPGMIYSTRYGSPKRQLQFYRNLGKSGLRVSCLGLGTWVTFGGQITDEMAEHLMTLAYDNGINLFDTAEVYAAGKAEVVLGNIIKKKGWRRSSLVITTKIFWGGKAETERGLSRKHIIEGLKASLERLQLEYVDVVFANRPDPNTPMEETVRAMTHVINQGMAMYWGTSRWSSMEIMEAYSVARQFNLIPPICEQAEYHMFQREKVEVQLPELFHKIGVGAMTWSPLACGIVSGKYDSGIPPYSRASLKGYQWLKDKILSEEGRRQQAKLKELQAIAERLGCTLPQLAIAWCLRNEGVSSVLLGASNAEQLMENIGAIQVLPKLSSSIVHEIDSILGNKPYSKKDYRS

NADPH fluorescence slope, inactive:
CS(=O)(=O)Nc1ccc(C(=O)NCCc2ccccc2)cc1 -1.7e-06
Cc1ccc(S(=O)(=O)NCCC(=O)OCn2nnc3ccccc3c2=O)cc1 -4.9e-05
O=C(N1CCOCC1)N1CCC(NC(=O)C23CC4CC(CC(C4)C2)C3)CC1 -4e-05
COc1ccc(C(=O)N2CCOCC2)cc1Br 3.2e-05
Cc1ccc(S(=O)(=O)CCc2nnc(NC(=O)c3cnccn3)s2)cc1 -8.1e-06
O=C(C1CCN(S(=O)(=O)Cc2ccccc2)CC1)N1CCN(c2ncccn2)CC1 -0.000431
COc1ccc(C2CC(=O)c3c(C)nc(N4CCN(c5ccccc5)CC4)nc3C2)cc1 (stereo not given) -4.7e-05
Nc1nonc1C(=O)NCCNCc1cc(Br)ccc1OCc1ccccc1F -3.2e-05
CCCCN(CC)S(=O)(=O)c1ccc2c(c1)CCCN2C(C)=O -2.8e-05
Cc1c(Cc2ccccc2)sc(N)c1C(N)=O -2.6e-06
CCOC(=O)N1CCN(c2cc3nccnc3cc2F)CC1 -4.3e-05
N#Cc1nc(COc2ccccc2)oc1NCCN1CCOCC1 2.2e-05
O=C(Nc1ccccc1)N1C(=O)C2(OCCO2)c2ccccc21 -0.000137
CCOC(=O)C1CCCN(C(=O)c2cc3c(C)nc4ccccc4c3o2)C1 (stereo not given) 0.000185
CC12C(=O)N(CCC(=O)O)C(=O)C1C1C=CC2C1 (stereo not given) -4.5e-05
CCCC(=O)N1CCN(c2ccc(NC(=O)c3ccc(Br)o3)cc2)CC1 6.7e-06
Cc1ccc(Cn2ncc3c(NCCCN4CCOCC4)ncnc32)cc1 -1.3e-05
C/C(N)=C(/C#N)C(=O)COC(=O)COc1ccc(Cl)cc1 9.1e-05
Nc1c(C(=O)NCCc2ccccc2)nnn1Cc1ccccc1 -4.3e-05
Cc1ccc(-n2c(Cc3cccn3C)nnc2SCC(=O)NCc2ccc3c(c2)OCO3)cc1 2.3e-05
COc1ccc(/C=N/n2c(=O)[nH]c3c([nH]c4ccc(C)cc43)c2=O)cc1CN1CCOCC1 -0.000488
C=CCn1c(C)cc(C(=O)CSc2nc3ccccc3c(=O)[nH]2)c1C -3.3e-05
O=C(NCc1ccco1)C1CCN(S(=O)(=O)N2CCC3(CC2)OCCO3)CC1 -3.5e-05
CCOC(=O)c1c(C)oc2ccc(OCC(=O)N(CC)CC)cc12 -1.9e-05
COc1ccc(-c2cc(C(=O)NCc3ccc(Cl)cc3)no2)cc1OC -1.3e-05
O=C(Nc1cccnc1N1CCOCC1)c1ccco1 -1.1e-05
COc1ccc2c(-c3cccnc3)cc(=O)[nH]c2c1 -9.1e-05
CC1(C)CC(=O)C2=C(C1)Nc1nc(SCCN3CCOCC3)[nH]c(=O)c1C2c1cccs1 (stereo not given) -3e-05
CCOc1ccc(C(=O)N(Cc2ccc(N(C)C)cc2)C2CCS(=O)(=O)C2)cc1 (stereo not given) -3.1e-05
CC(C)Oc1ccc(-c2nn(-c3ccccc3)cc2/C=c2\sc3ncnn3c2=O)cc1 1e-05
CN(C)c1nc(Nc2ccc(Cl)cc2)nc(OCC#N)n1 1.7e-05
Cc1ccc(C)n1NC(=O)c1ccco1 -1.3e-05
CCC1(C)Cc2c(C#N)c(N)n(-c3ccccc3)c(=O)c2CO1 (stereo not given) 6.4e-05
O=C1CC(c2ccc(S(=O)(=O)N3CCN(c4ccccc4)CC3)cc2)CN1 (stereo not given) -4.6e-05
COc1cccc(NC(=O)Cc2nnc(SCC(=O)c3ccccc3)n2C)c1 1.7e-05
CCCC1CC(C)(C(=O)Cn2[nH]c(=O)ccc2=O)OC1=O (stereo not given) 0.000145
CS(=O)(=O)N(CC(=O)NC1CC1)c1cccc(F)c1 -5e-05
COc1ccc2c(c1)CCc1c(C(=O)NCc3cccnc3)noc1-2 -0.000203
CC(=O)Nc1ccc(S(=O)(=O)N(CC(=O)O)Cc2ccccc2)cc1 -4.6e-05
O=S(=O)(NCCc1ccncc1)c1cc(Br)ccc1F -1.6e-05

target: Muscarinic acetylcholine receptor M4 (Homo sapiens) (UniProt P08173); experiment: M4-linked GIRK flux change, two-sided – cell-based, HEK293 M4/GIRK, thallium flux, BTC-AM, M4 allosteric agonist project, primary screen (AID 625;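 active = fluorescence slope after compound addition differing from the mean of all tested samples at 99.7% confidence, mostly higher but some lower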;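 also: thallium influx through GIRK channels coupled to M4 in HEK293 cells with BTC-AM dye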); settings: at 10 µM, actives lie on both sides
Sequence (P08173 whole entry, looked up): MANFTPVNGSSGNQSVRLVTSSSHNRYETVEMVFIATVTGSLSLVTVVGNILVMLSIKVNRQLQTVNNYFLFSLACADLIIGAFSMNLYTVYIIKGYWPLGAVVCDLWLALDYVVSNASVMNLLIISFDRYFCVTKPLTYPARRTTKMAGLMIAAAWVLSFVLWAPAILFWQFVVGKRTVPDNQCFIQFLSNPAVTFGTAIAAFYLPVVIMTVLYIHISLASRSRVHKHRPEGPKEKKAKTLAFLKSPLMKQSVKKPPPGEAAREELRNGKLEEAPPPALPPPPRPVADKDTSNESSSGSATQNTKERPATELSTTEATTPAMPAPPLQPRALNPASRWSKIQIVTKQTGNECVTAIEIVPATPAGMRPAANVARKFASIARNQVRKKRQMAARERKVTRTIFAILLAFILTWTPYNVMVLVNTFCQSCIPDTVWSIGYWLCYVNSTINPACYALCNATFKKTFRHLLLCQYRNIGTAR
In short: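 Material – HEK293 cells with M4 receptor and GIRK channels · Buffer or medium – pH 7.3 thallium assay buffer · Doses – one dose, 10 µM final · Timing – cells overnight at 37 °C, BTC-AM loading 1 h, reads 2 min total · Measured by – kinetic fluorescence with BTC-AM dye · Controls – carbachol and DMSO controls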

Fluorescence slope, inactive:
CS(=O)(=O)Nc1ccc(C(=O)NCCc2ccccc2)cc1 0.00454
Cc1ccc(S(=O)(=O)NCCC(=O)OCn2nnc3ccccc3c2=O)cc1 0.00588
O=C(N1CCOCC1)N1CCC(NC(=O)C23CC4CC(CC(C4)C2)C3)CC1 0.00404
COc1ccc(C(=O)N2CCOCC2)cc1Br 0.0055
Cc1ccc(S(=O)(=O)CCc2nnc(NC(=O)c3cnccn3)s2)cc1 0.00653
O=C(C1CCN(S(=O)(=O)Cc2ccccc2)CC1)N1CCN(c2ncccn2)CC1 0.00525
COc1ccc(C2CC(=O)c3c(C)nc(N4CCN(c5ccccc5)CC4)nc3C2)cc1 (stereo not given) 0.00457
Nc1nonc1C(=O)NCCNCc1cc(Br)ccc1OCc1ccccc1F 0.00396
CCCCN(CC)S(=O)(=O)c1ccc2c(c1)CCCN2C(C)=O 0.0053
Cc1c(Cc2ccccc2)sc(N)c1C(N)=O 0.00569
CCOC(=O)N1CCN(c2cc3nccnc3cc2F)CC1 0.00552
N#Cc1nc(COc2ccccc2)oc1NCCN1CCOCC1 0.00627
O=C(Nc1ccccc1)N1C(=O)C2(OCCO2)c2ccccc21 0.00486
CCOC(=O)C1CCCN(C(=O)c2cc3c(C)nc4ccccc4c3o2)C1 (stereo not given) 0.00625
CC12C(=O)N(CCC(=O)O)C(=O)C1C1C=CC2C1 (stereo not given) 0.00503
CCCC(=O)N1CCN(c2ccc(NC(=O)c3ccc(Br)o3)cc2)CC1 0.00487
Cc1ccc(Cn2ncc3c(NCCCN4CCOCC4)ncnc32)cc1 0.00555
C/C(N)=C(/C#N)C(=O)COC(=O)COc1ccc(Cl)cc1 0.00641
Nc1c(C(=O)NCCc2ccccc2)nnn1Cc1ccccc1 0.00544
Cc1ccc(-n2c(Cc3cccn3C)nnc2SCC(=O)NCc2ccc3c(c2)OCO3)cc1 0.00714
COc1ccc(/C=N/n2c(=O)[nH]c3c([nH]c4ccc(C)cc43)c2=O)cc1CN1CCOCC1 0.00369
C=CCn1c(C)cc(C(=O)CSc2nc3ccccc3c(=O)[nH]2)c1C 0.0056
O=C(NCc1ccco1)C1CCN(S(=O)(=O)N2CCC3(CC2)OCCO3)CC1 0.00611
CCOC(=O)c1c(C)oc2ccc(OCC(=O)N(CC)CC)cc12 0.00589
COc1ccc(-c2cc(C(=O)NCc3ccc(Cl)cc3)no2)cc1OC 0.00727
O=C(Nc1cccnc1N1CCOCC1)c1ccco1 0.00549
COc1ccc2c(-c3cccnc3)cc(=O)[nH]c2c1 0.00553
CC1(C)CC(=O)C2=C(C1)Nc1nc(SCCN3CCOCC3)[nH]c(=O)c1C2c1cccs1 (stereo not given) 0.00647
CCOc1ccc(C(=O)N(Cc2ccc(N(C)C)cc2)C2CCS(=O)(=O)C2)cc1 (stereo not given) 0.00328
CC(C)Oc1ccc(-c2nn(-c3ccccc3)cc2/C=c2\sc3ncnn3c2=O)cc1 0.00832
CN(C)c1nc(Nc2ccc(Cl)cc2)nc(OCC#N)n1 0.00241
Cc1ccc(C)n1NC(=O)c1ccco1 0.00521
CCC1(C)Cc2c(C#N)c(N)n(-c3ccccc3)c(=O)c2CO1 (stereo not given) 0.00509
O=C1CC(c2ccc(S(=O)(=O)N3CCN(c4ccccc4)CC3)cc2)CN1 (stereo not given) 0.00584
COc1cccc(NC(=O)Cc2nnc(SCC(=O)c3ccccc3)n2C)c1 0.0063
CCCC1CC(C)(C(=O)Cn2[nH]c(=O)ccc2=O)OC1=O (stereo not given) 0.00625
CS(=O)(=O)N(CC(=O)NC1CC1)c1cccc(F)c1 0.00595
COc1ccc2c(c1)CCc1c(C(=O)NCc3cccnc3)noc1-2 0.00462
CC(=O)Nc1ccc(S(=O)(=O)N(CC(=O)O)Cc2ccccc2)cc1 0.00557
O=S(=O)(NCCc1ccncc1)c1cc(Br)ccc1F 0.00792

— PubChem BioAssay
